Columns and labels:
[1] = target: Geranylgeranyl transferase type I (Homo sapiens, UniProt P49354+P53609); assay: Inhibition of Geranylgeranyl transferase type I from porcine brain tissue; set-up: species or system Sus scrofa; conditions: target entry is the homologue from another species; read-out: I50
How it was run: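 Porcine brain GGT-I, partially purified; substrates 12 μM bacterially expressed p21 rasCVLL and 0.5 μM [3H]GGPP (19.3 Ci/mmol), with 10 mM DTT, 5 mM MgCl2, 5 μM ZnCl2, 100 mM HEPES pH 7.4. Incubated 1 h at 37 °C. Protein precipitated with SDS/TCA, filtered, radioactivity counted. Triplicates, SEM reported; IC50 determined.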

[2] = target: T1, Protein farnesyltransferase (Homo sapiens, UniProt P49354+P49356); assay: Inhibition of Ras Farnesyltransferase enzyme from pig brain; set-up: species or system Sus scrofa; conditions: target entry is the homologue from another species; read-out: I50
How it was run: (§1)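 Pig brain FPT purified about 2000-fold over crude cytosol. Reaction contains 1 μM [3H]FPP, 7 μM recombinant p21 H-Ras (E. coli, partially purified), 25 mM MgCl2, 10 mM DTT and 100 mM HEPES 7.4, with inhibitor usually 360 to 0.02 μM. Run 1 h at 37 °C, then SDS/TCA precipitation, filtration and scintillation counting. Triplicate points; IC50 from % control vs log concentration; each compound tested at least twice.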

[3] = target: T1, Protein farnesyltransferase; assay: Inhibition of Ras Farnesyltransferase from pig brain; set-up: species or system Sus scrofa; conditions: target entry is the homologue from another species; read-out: I50; how it was run: as §1
[4] = target: T1, Protein farnesyltransferase; assay: Inhibition of Ras Farnesyltransferase obtained from pig brain; 'a' indicates prodrug; set-up: species or system Sus scrofa; conditions: target entry is the homologue from another species; how it was run: as §1
[5] = system: Geranylgeranyl transferase type I (Sus scrofa); assay: Inhibition of Geranylgeranyl transferase type I from porcine brain tissue; 'a' indicates prodrug

| SMILES | IC50 [1] [µM] | IC50 [2] [µM] | IC50 [3] [µM] | I50 [4] | I50 [5] |
| --- | --- | --- | --- | --- | --- |
| CC(C)=CCC/C(C)=C/CC/C(C)=C/CP(=O)(O)OCC(=O)N[C@H](C(=O)N[C@@H](CC(C)C)C(=O)N[C@@H](CO)C(=O)O)C(C)C | 59 | 0.06 |  |  |  |
| CSCC[C@H](NC(=O)[C@@H](NC(=O)[C@@H](NC(=O)CCP(=O)(O)C/C=C(\C)CC/C=C(\C)CCC=C(C)C)C(C)C)C(C)C)C(=O)O | 21 |  | 0.006 |  |  |
| COC(=O)[C@H](CCSC)NC(=O)[C@@H](NC(=O)[C@@H](NC(=O)CCP(=O)(O)C/C=C(\C)CC/C=C(\C)CCC=C(C)C)C(C)C)C(C)C |  |  |  | Prepared and evaluated as prodrugs | Prepared and evaluated as prodrugs |
| COC(=O)[C@H](CCSC)NC(=O)[C@@H](NC(=O)[C@@H](NC(=O)COP(=O)(O)C/C=C(\C)CC/C=C(\C)CCC=C(C)C)C(C)C)C(C)C |  |  |  | Prepared and evaluated as prodrugs | Prepared and evaluated as prodrugs |
| CSCC[C@H](NC(=O)[C@@H](NC(=O)[C@@H](NC(=O)COP(=O)(O)C/C=C(\C)CC/C=C(\C)CCC=C(C)C)C(C)C)C(C)C)C(=O)O | 10 | 0.0062 |  |  |  |

— ChEMBL document CHEMBL1128226, “Phosphinyl acid-based bisubstrate analog inhibitors of Ras farnesyl protein transferase” (J Med Chem, 1995)
